The subject of data set [1] is Trypanosoma cruzi. Briefly: Antitrypanosomal activity against Trypanosoma cruzi Y trypomastigote infected in monkey LLC-MK2 cells assessed as inhibition of cell invasion by trypanosoma by measuring infected […] at 250 uM pretreated with cells for 30 mins followed by trypomastigote infection measured after 18 hrs by panoptic dye-based optical microscopic analysis (reference value: 63%). Type of data set: functional. Further details: scale not given: the % may be the effect or the level left. The procedure, abridged: (§1)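 LLCMK2 cells adhered on coverslips, exposed to compound at 250 µM for 30 min, then infected with Y-strain trypomastigotes (1 x 10^5; 5 parasites per cell). Incubated 18 h at 37 °C, 5% CO2, then fixed, stained with panoptic dye and read by optical microscopy. Scored as % infected cells, mean amastigotes per cell, and infection index (% infected × mean parasites per cell). Triplicate.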

For data set [2], the system named is Trypanosoma cruzi. Description: Trypanocidal activity against Trypanosoma cruzi Y trypomastigote assessed as effect on parasite viability at 31.25 to 250 uM after 48 hrs by resazurin-based assay. It counts as functional, organism-based. Put shortly:
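Culture-derived Y-strain trypomastigotes, 1 x 10^6 per well, in RPMI 1640 with 10% FBS containing compound (250 to 31,25 µM). Held 48 h at 37 °C, 5% CO2. Resazurin added for 6 h, then read at 570 and 600 nm. Viability from OD570 minus OD600, relative to untreated parasites.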

For data set [3], the system named is Trypanosoma cruzi. Briefly: Antitrypanosomal activity against Trypanosoma cruzi Y trypomastigote infected in monkey LLCMK2 cells assessed as inhibition of cell invasion by trypanosoma by measuring infection index at 250 uM pretreated with cells for 30 mins followed by trypomastigote infection measured after 18 hrs by panoptic dye-based optical microscopic analysis (reference value: 68). It counts as functional. Put shortly: as §1

In data set [4] the target is T1, Trans-sialidase (Trypanosoma cruzi) (UniProt Q26964).
T1 sequence (whole entry): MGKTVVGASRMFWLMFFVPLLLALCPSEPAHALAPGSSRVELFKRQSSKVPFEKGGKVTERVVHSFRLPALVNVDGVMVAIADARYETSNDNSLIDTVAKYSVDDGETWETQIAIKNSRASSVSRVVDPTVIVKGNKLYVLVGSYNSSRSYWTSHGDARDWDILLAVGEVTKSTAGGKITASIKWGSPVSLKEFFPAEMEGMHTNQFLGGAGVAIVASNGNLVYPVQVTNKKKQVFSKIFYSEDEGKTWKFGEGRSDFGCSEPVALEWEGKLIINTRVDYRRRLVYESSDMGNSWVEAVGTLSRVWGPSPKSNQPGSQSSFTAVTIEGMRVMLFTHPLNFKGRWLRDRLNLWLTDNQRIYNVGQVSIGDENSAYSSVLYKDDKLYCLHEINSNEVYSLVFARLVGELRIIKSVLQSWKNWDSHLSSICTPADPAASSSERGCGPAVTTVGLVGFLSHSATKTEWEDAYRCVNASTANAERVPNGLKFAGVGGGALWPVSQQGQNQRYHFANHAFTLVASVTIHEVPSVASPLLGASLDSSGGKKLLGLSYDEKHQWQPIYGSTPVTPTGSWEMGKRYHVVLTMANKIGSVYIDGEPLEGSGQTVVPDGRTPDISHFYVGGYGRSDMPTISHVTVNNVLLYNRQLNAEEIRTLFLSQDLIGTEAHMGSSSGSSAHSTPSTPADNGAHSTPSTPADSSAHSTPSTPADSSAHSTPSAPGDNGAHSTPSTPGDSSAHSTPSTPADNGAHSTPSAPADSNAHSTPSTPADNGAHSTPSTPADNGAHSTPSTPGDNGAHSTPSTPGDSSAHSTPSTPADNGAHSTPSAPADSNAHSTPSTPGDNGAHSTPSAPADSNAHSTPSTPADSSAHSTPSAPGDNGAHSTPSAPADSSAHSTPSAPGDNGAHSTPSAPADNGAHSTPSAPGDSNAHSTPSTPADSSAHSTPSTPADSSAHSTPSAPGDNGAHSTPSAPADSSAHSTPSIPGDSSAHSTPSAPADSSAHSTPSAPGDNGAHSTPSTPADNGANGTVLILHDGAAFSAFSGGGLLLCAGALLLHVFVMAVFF
Description: Inhibition of recombinant His-tagged Trypanosoma cruzi trans-sialidase N-terminal catalytic domain at 1 mM preincubated for 10 mins followed by MuNANA addition measured over 5 mins by fluorimetric assay relative to control. The procedure, abridged: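 Recombinant His-tagged 70 kDa trans-sialidase, truncated to the catalytic N-terminal domain, in phosphate buffer pH 7. Preincubated with inhibitor at 1.0 mM final for 10 min at 26 °C. MuNANA added to 0.1 mM and released fluorescence followed over 5 min (ex 360/em 460 nm). Triplicate. %I = 100 × [1 − Vi/V0].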

A further data set has as its target Galectin-3 (Homo sapiens, UniProt P17931). Briefly: Binding affinity to recombinant human galectin-3 expressed in Escherichia coli BL21 after 3 hrs. The procedure, abridged:
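Human galectin-3 expressed in E. coli BL21, purified on lactosyl-Sepharose, immobilized at 150 µg/mL (20 mM sodium acetate, pH 4.0, 16 h, 4 °C) on NHS-activated label-free biosensor. Compound dissolved in DMSO, diluted into PBS pH 7.4 with 1% or 2% DMSO, 0.09–400 µM, triplicate. Wavelength shift (pm) read over 3 h at 25 °C, blank-subtracted. EC50 from one-site binding fit.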

Data set [5] deals with Trypanosoma cruzi. Briefly: Antitrypanosomal activity against Trypanosoma cruzi Y trypomastigote infected in monkey LLC-MK2 cells assessed as inhibition of cell invasion by trypanosoma by measuring mean number of amastigote parasites per cells at 250 uM pretreated with cells for 30 mins followed by trypomastigote infection measured after 18 hrs by panoptic dye-based optical microscopic analysis. It counts as functional, organism-based. Put shortly:
as §1

Another data set has as its system LLC-MK2. Briefly: Cytotoxicity against monkey LLC-MK2 cells assessed as reduction in cell viability after 48 hrs by MTT assay. The note with it: rhesus monkey, llc-mk2, 48 h. It counts as cell-based, Macaca mulatta. Put shortly: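 LLCMK2 cells, 1 x 10^4 per well, adhered overnight in RPMI 1640 with 10% FBS. Exposed to 500 to 67,5 µM compound in triplicate for 48 h at 37 °C, 5% CO2. MTT added for 4 h, formazan dissolved in DMSO, absorbance at 570 nm.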

For the next data set, the target named is T2, Trans-sialidase (Trypanosoma cruzi, UniProt Q26964).
T2 sequence (Q26964 whole entry): T1 sequence (whole entry)
Briefly: Inhibition of Trypanosoma cruzi trans-sialidase using Trifluoromethylumbelliferyl alpha-sialoside as substrate by UV/visible spectrophotometer.

The source made the active and inactive calls. No cut-off for these calls is given here.

Galectin-3, sequence (P17931 whole entry): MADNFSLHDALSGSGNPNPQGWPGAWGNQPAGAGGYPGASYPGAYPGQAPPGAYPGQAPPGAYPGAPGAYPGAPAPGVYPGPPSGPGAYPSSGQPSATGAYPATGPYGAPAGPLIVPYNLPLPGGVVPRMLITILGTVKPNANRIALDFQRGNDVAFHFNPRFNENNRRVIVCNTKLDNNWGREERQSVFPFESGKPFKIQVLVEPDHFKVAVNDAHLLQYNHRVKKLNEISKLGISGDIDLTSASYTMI

In the case of `COc1cc(NS(=O)(=O)c2ccc(-n3cc(CO[C@H]4[C@@H](O)[C@@H](CO)O[C@@H](OC)[C@@H]4O)nn3)cc2)nc(OC)n1`, the results for the Activity with Trypanosoma cruzi [1], at Galectin-3 and with LLC-MK2 were 38%, “Dose-dependent effect” and “Non-Toxic”, respectively. For the same compound, the result in the data set with Trypanosoma cruzi [2] was inactive. Also, the Activity_index in the data set on Trypanosoma cruzi [3] is on record as 20. Besides, the inhibition in data set [4] lay in the range of 4.5 to 16%. Moreover, on Galectin-3, the EC50 turned out to be 18.3 µM. The outcome in the data set on Trypanosoma cruzi [5] was Active.
Consider `Cc1ccc(S(=O)(=O)N2c3ccccc3C(=O)/C(=C/c3ccc(O)c(O)c3)C2c2ccc(O)c(O)c2)cc1` (stereo not drawn), for which, on Trans-sialidase, half-maximal inhibition (IC50) was put at 0.6 µM.
Take `CO[C@@H]1O[C@H](CO)[C@H](O)[C@H](OCc2cn(-c3ccc(S(=O)(=O)Nc4cc(C)on4)cc3)nn2)[C@H]1O`: the Activity in the data set with Trypanosoma cruzi [1] was 41%; at Galectin-3 it was “Dose-dependent effect”; in the data set with LLC-MK2, “Non-Toxic”. Besides, the outcome in the data set on Trypanosoma cruzi [2] was inactive. In addition, the Activity_index with Trypanosoma cruzi [3] was 20. Further, the inhibition in data set [4] lay in the range of 4.5 to 16%. For the same compound, the EC50 at Galectin-3 stood at 17.2 µM. Further, the outcome in the data set on Trypanosoma cruzi [5] was Active.
Consider `CO[C@@H]1O[C@H](CO)[C@H](O)[C@H](OCc2cn(-c3ccc(S(N)(=O)=O)cc3)nn2)[C@H]1O`, for which the Activity in the data set with Trypanosoma cruzi [1] was 47 - 54%; on Galectin-3, “Dose-dependent effect”; in the data set on LLC-MK2, “Non-Toxic”. For the same compound, the outcome in the data set on Trypanosoma cruzi [2] was inactive. Also, the Activity_index in the data set on Trypanosoma cruzi [3] is listed as 28 - 44. In addition, the inhibition in data set [4] fell in the range of 4.5 to 16%. On Galectin-3, the EC50 came out at 40.7 µM. In addition, in the data set on Trypanosoma cruzi [5], the outcome was Active.
Take `CO[C@@H]1O[C@H](CO)[C@H](O)[C@H](OCc2cn(-c3ccc(S(=O)(=O)Nc4ccccn4)cc3)nn2)[C@H]1O`: the Activity was 47 - 54% with Trypanosoma cruzi [1] and “Non-Toxic” in the data set on LLC-MK2. The result in the data set on Trypanosoma cruzi [2] was inactive. Also, in the data set on Trypanosoma cruzi [3], the Activity_index was 28 - 44. Moreover, the inhibition in data set [4] was 4.5 to 16%. Also, in the data set on Trypanosoma cruzi [5], the outcome was Active.
Consider `CO[C@@H]1O[C@H](CO)[C@H](O)[C@H](OCc2cn(-c3ccc(S(=O)(=O)NC(C)=O)cc3)nn2)[C@H]1O`, for which the Activity is 47 - 54% in the data set on Trypanosoma cruzi [1], “Dose-dependent effect” on Galectin-3 and “Non-Toxic” in the data set on LLC-MK2. Also, the outcome with Trypanosoma cruzi [2] was inactive. In addition, the Activity_index in the data set on Trypanosoma cruzi [3] is 28 - 44. Also, the inhibition in data set [4] came out at 88%. On Galectin-3, the EC50 is 205 µM. Moreover, in the data set with Trypanosoma cruzi [5], the outcome was Active.
As to `CO[C@@H]1O[C@H](CO)[C@H](O)[C@H](OCc2cn(-c3ccc(S(=O)(=O)Nc4nccc(C)n4)cc3)nn2)[C@H]1O`, the Activity in the data set on Trypanosoma cruzi [1] was 47 - 54%; in the data set with LLC-MK2 it was “Non-Toxic”. Moreover, the result in the data set on Trypanosoma cruzi [2] was inactive. For the same compound, the Activity_index with Trypanosoma cruzi [3] is given as 28 - 44. The inhibition in data set [4] fell in the range of 4.5 to 16%. In the data set with Trypanosoma cruzi [5], the outcome was Active.
As for `CO[C@@H]1O[C@H](CO)[C@H](O)[C@H](OCc2cn(-c3ccc(S(=O)(=O)Nc4nc(C)cc(C)n4)cc3)nn2)[C@H]1O`, the Activity with Trypanosoma cruzi [1] was 47 - 54%; on Galectin-3, “Dose-dependent effect”; in the data set with LLC-MK2, “Non-Toxic”. Besides, the outcome in the data set with Trypanosoma cruzi [2] was inactive. Also, the Activity_index in the data set with Trypanosoma cruzi [3] was 28 - 44. Moreover, the inhibition in data set [4] lay in the range of 4.5 to 16%. The EC50 on Galectin-3 came to 67.7 µM. Further, the result with Trypanosoma cruzi [5] was Active.

Values taken from ChEMBL document CHEMBL4177604, “Binding of triazole-linked galactosyl arylsulfonamides to galectin-3 affects Trypanosoma cruzi cell invasion” (Bioorg Med Chem, 2017).
